Numbering of substitutions follows the chain as printed. Numbered stars: 1 amine (or outer) side, 2 acyl side, 3 side chain; on linkers, the order of the positions; unused ones are H or OH. Bridge positions count the residues as written; N and C are the ends. Square brackets hold non-standard residues; d marks the D form. Peptide text beside a SMILES is read from it. * marks the point of attachment. Leu(3R-OH,Nα-propionyl) = CCC(=O)N[C@H](C(=O)*)[C@H](O)C(C)C; X1 = CC(C)[C@@H](O[*:3])[C@H](N[*:1])C(=O)[*:2]; NMeT = CN[C@H](C(=O)O)[C@@H](C)O; dPhLac = O=C(O)[C@H](O)Cc1ccccc1; NMeA = CN[C@@H](C)C(=O)O; NMeDha = C=C(NC)C(=O)O
Assays:
Mel202 cells [1] = assay: Immunofluorescence staining of melanocytic markers in Mel202 cells; assay type: cell-based, human
Outline: (§1)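 Immunofluorescence for TYR, DCT and PMEL. An equal volume of 2× fixative (PBS, 4% paraformaldehyde, 0.4% glutaraldehyde) was added to cells in growth medium for 15 min at 37 °C. Cells were permeabilized with 0.1% Triton X-100 for 5 min, blocked with 2% fish gelatin, and labelled with Alexa Fluor secondaries. The proportion of marker-positive cells was compared with Fisher's exact test. Representative of 3 experiments.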

OCM-1A cells [2] = assay: Cell viability/proliferation; assay type: cell-based, human; settings: even at 10 μM
Outline: (§2)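 Water-soluble tetrazolium salt (WST-8) viability assay run per the maker's protocol. Cells were grown in RPMI 1640 with 10% FBS and antibiotics at 37 °C, 5% CO2. Fold-change in viability over time was followed at increasing test compound concentrations, and EC50 was taken from concentration-response data. Mean ± SEM of 4 experiments, each in triplicate.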

Mel202 cells [3] = assay: Melanocytic pigmentation of Mel202 cells; assay type: cell-based, human; settings: Mel202, 3 days, vs vehicle
Outline: (§3)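 Cells were treated with test compound for 3 days, then pelleted and examined macroscopically for pigmentation against vehicle (DMSO). Representative images are from one of 3 experiments, each in triplicate.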

92.1 cells [4] = assay: RNA-Seq gene expression in FR-treated 92.1 cells; assay type: cell-based, human; settings: 92.1, 100 nM FR
Gαi/q(R54K) [5] = molecular target: Gαi/q(R54K) (Homo sapiens, UniProt P63096, H188P/K180P/T187Y/V185I/V50I/V72L/Y69F); assay: Nucleotide exchange; assay type: biochemical; settings: in vitro
Sequence of Gαi/q(R54K) (Homo sapiens, UniProt P63096, H188P/K180P/T187Y/V185I/V50I/V72L/Y69F) (P63096 whole entry V50I/Y69F/V72L/K180P/V185I/T187Y/H188P): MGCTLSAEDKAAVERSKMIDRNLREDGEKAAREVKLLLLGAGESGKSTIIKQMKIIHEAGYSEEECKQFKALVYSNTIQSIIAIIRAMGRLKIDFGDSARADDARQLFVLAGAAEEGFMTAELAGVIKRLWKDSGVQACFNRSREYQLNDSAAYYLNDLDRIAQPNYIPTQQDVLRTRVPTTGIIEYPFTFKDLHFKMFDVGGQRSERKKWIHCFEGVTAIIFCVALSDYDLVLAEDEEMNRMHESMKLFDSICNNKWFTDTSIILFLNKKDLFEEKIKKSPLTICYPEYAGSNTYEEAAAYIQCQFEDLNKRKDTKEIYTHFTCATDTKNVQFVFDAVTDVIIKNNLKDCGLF

Mel202 cells [6] = assay: Flow cytometry of DNA content; assay type: cell-based, human; settings: Mel202, 3 days
Outline: (§4)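 Cells were treated with test compound for 3 days, then stained with propidium iodide for DNA content and run on a FACScan flow cytometer. The sub-G1 fraction gave apoptosis; S- and G2/M-phase fractions gave proliferation. Mean ± SEM of 4 experiments. t-tests were corrected with the Holm-Sidak method.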

Gα13(Q226L) / Gβ1γ2 = molecular target: T1, Gα13(Q226L) / Gβ1γ2 (Homo sapiens, UniProt Q14344, Q226L); assay: Split-luciferase complementation between Gβ1γ2 and constitutively active Gα13; assay type: cell-based
T1 sequence (Q14344 1-377 Q226L): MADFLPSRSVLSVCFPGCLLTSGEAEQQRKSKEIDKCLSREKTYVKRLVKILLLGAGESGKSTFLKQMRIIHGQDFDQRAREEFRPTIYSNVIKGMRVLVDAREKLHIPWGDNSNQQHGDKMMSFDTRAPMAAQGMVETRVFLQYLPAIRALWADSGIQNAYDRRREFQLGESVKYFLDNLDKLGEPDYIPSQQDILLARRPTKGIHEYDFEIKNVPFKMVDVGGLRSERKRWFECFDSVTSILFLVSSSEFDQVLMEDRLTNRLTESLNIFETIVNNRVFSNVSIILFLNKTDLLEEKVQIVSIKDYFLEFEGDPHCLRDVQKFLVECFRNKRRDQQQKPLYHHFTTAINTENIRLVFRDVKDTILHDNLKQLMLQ
Outline: (§5)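 Split click beetle green luciferase in transiently transfected HEK293 cells. The N-terminal fragment sat in the helical-domain αB-αC loop of wild type or Q226L Gα13. The C-terminal fragment was fused to the N-terminus of Gβ1 (with untagged Gγ2 co-transfected) or of the LARG RGS domain. Cells were treated 18 h with test compound or DMSO, then reconstituted luciferase activity was read. Triplicate wells; 3 experiments on different days.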

92.1 cells [7] = assay: Melanocytic pigmentation of 92.1 cells; assay type: cell-based, human; settings: 92.1, 3 days, vs vehicle
Outline: as §3

wild type Gαq / Gβγ = molecular target: T2, wild type Gαq / Gβγ (Mus musculus, UniProt P21279); assay: Co-purification of endogenous Gβγ with affinity-tagged wild type Gαq; assay type: cell-based; settings: FR 1 μM, 24 hours; n=3
T2 sequence (P21279 1-359): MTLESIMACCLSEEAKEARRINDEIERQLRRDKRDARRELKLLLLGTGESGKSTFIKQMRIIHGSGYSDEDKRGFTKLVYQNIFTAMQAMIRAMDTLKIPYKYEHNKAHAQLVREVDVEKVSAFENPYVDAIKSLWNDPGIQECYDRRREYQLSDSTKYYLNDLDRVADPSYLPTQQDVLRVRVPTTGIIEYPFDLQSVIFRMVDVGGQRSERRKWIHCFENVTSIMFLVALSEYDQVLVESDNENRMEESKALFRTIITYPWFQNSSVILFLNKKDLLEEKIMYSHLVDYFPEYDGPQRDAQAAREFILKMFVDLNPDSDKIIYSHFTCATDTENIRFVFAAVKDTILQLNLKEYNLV
Outline: (§6)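 HEK293 cells were transfected with mouse Gαq, either wild type or Q209L. A FLAG-StrepII-StrepII tag flanked by Gly/Ser linkers was inserted between residues 124 and 125. After 24 h, cells got FR (1 μM) or DMSO for 24 h. They were lysed in 50 mM Tris pH 8.0, 100 mM NaCl, 5 mM EDTA, 1 mM MgCl2, 0.5% IGEPAL, ± 1 μM FR. StrepTactin then anti-FLAG purification at 4 °C. Immunoblot for FLAG and Gβ; 3 independent experiments.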

92.1 cells [8] = assay: IP1 abundance; assay type: cell-based, human; settings: 92.1, Gαq(Q209L)-driven
Outline: (§7)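 Homogeneous IP1 immunoassay (IP-One kit). Seeding was 10,000 Mel202, 20,000 92.1 or 20,000 OCM-1A cells per well. After overnight culture, cells got test compound or DMSO and were incubated until the next day. Stimulation buffer was added for 1 h, then IP1-d2 and anti-IP1 cryptate for 60 min at room temperature. IP1 was read from kit standard curves. Mean ± SEM of 4 experiments, each in triplicate.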

wild type Gα13 / Gβ1γ2 = wild type Gα13 / Gβ1γ2 (Homo sapiens, UniProt Q14344); assay: Split-luciferase complementation between Gβ1γ2 and wild type Gα13; assay type: cell-based
Sequence of wild type Gα13 / Gβ1γ2 (P59768 2-68): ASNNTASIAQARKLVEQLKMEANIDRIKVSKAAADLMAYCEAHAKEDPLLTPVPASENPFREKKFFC
Sequence of wild type Gα13 / Gβ1γ2 (P62873 whole entry, further chain): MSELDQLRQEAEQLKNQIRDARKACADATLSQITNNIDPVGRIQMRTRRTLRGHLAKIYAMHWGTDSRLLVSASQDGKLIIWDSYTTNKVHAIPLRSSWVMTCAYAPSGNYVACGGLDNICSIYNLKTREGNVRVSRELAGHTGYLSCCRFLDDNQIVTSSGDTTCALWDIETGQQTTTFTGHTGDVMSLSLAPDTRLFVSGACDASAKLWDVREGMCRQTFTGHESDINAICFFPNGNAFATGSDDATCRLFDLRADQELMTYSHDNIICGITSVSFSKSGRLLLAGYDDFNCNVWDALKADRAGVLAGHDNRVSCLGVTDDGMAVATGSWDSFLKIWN
Sequence of wild type Gα13 / Gβ1γ2 (Q14344 whole entry): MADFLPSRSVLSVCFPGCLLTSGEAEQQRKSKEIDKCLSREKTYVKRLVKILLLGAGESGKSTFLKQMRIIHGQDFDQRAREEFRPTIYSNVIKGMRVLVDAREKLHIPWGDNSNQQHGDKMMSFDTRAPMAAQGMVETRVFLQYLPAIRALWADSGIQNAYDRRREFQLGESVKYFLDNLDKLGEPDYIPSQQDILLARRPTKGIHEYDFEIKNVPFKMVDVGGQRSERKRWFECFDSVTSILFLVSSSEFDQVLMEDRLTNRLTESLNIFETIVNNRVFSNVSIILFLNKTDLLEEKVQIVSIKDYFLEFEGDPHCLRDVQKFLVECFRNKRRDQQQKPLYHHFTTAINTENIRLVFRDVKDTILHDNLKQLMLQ
Outline: as §5

92.1 cells [9] = assay: Immunofluorescence staining of melanocytic markers in 92.1 cells; assay type: cell-based, human
Outline: as §1

Gα13(Q226L) / LARG-RGS = molecular target: T3, Gα13(Q226L) / LARG-RGS (Homo sapiens, UniProt Q14344, Q226L); assay type: cell-based; settings: split luciferase
T3 sequence (Q14344 1-377 Q226L): T1 sequence (Q14344 1-377 Q226L)
Outline: as §5

OCM-1A cells [10] = assay: Quantitative RT-PCR of PRC2-regulated genes in OCM-1A cells; assay type: cell-based, human; settings: qRT-PCR
92.1 cells [11] = assay: Flow cytometry of DNA content; assay type: cell-based, human; settings: 92.1, 3 days
Outline: as §4

OCM-1A cells [12] = assay: Flow cytometry of DNA content; assay type: cell-based, human; settings: 3 days
Outline: as §4

OCM-1A cells [13] = assay: Morphology; assay type: cell-based, human; settings: 3 days
Outline: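 Cells were treated with test compound for 3 days and imaged by phase contrast on an inverted microscope with a 10× objective. Representative fields are from one of 3 experiments.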

Gαi/q(R54K) [14] = assay: Attenuation of cannabinoid receptor-evoked inhibition of forskolin-induced cAMP; assay type: cell-based; settings: Neuro2A
Mel202 cells [15] = assay: Cell viability/proliferation; assay type: cell-based, human; settings: read-out: EC50, inhibition of proliferation (viability)
Outline: as §2

Gαi/q = assay: Attenuation of cannabinoid receptor-evoked inhibition of forskolin-induced cAMP; assay type: cell-based; settings: read-out: IC50, attenuation of Gαi/q-mediated inhibition of forskolin-induced cAMP accumulation; Neuro2A, cannabinoid type 1 receptors, WIN 55,212-2
Gαq(Q209L) / Gβγ = molecular target: T4, Gαq(Q209L) / Gβγ (Mus musculus, UniProt P21279, Q209L); assay: Co-purification of endogenous Gβγ with affinity-tagged constitutively active Gαq; assay type: cell-based; settings: FR 1 μM, 24 hours; n=3
T4 sequence (P21279 1-359 Q209L): T2 sequence (P21279 1-359) with Q209L
Outline: as §6

Gαq(Q209L) = molecular target: T5, Gαq(Q209L) (Mus musculus, UniProt P21279, Q209L); assay: SRE; assay type: cell-based; settings: read-out: IC50, inhibition of transcriptional reporter driven by constitutively active Gαq; SRE(L) reporter
T5 sequence (P21279 1-359 Q209L): T2 sequence (P21279 1-359) with Q209L
Outline: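 Firefly luciferase signal from the Gα-driven transcriptional reporter was normalized to co-transfected Renilla luciferase from a constitutive promoter.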

92.1 cells [16] = assay: Cell viability/proliferation; assay type: cell-based, human; settings: read-out: EC50, inhibition of proliferation (viability)
Outline: as §2

OCM-1A cells [17] = assay: IP1 abundance; assay type: cell-based, human; settings: BRAF(V600E)-driven
Outline: as §7

Mel202 cells [18] = assay: IP1 abundance; assay type: cell-based, human; settings: Mel202, Gαq(Q209L)-driven
Outline: as §7

Gαi/q(Q204L) = Gαi/q(Q204L) (Homo sapiens, UniProt P63096, H188P/K180P/K54R/Q204L/T187Y/V185I/V50I/V72L/Y69F); assay: GTP hydrolysis; assay type: biochemical; settings: FR 25 μM
Sequence of Gαi/q(Q204L) (P63096 whole entry V50I/K54R/Y69F/V72L/K180P/V185I/T187Y/H188P/Q204L): as the sequence (P63096 whole entry V50I/Y69F/V72L/K180P/V185I/T187Y/H188P) above, with K54R, Q204L counted along it
Outline: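 His-tagged Gαi/q(Q204L) was expressed in E. coli; it is Gαi1 carrying eight Gαq-type substitutions. The protein (3 μM) was in 50 mM Tris-HCl pH 8.0, 5 mM MgCl2, 1 mM EDTA, 0.5 mM DTT. Reaction started with γ32P-GTP (100 nM final, 100 Ci/mmol); protein was in >10-fold excess. FR (25 μM final) or DMSO was added partway. Aliquots were quenched in 1N formic acid and resolved on PEI-cellulose TLC. Triplicate, ≥3 days, different protein preparations.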

Gα13(Q226L) = molecular target: T6, Gα13(Q226L) (Homo sapiens, UniProt Q14344, Q226L); assay: SRE; assay type: cell-based; settings: SRE(L) reporter
T6 sequence (Q14344 1-377 Q226L): T1 sequence (Q14344 1-377 Q226L)
Outline: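 SRE(L) promoter-driven firefly luciferase transcriptional reporter activated by constitutively active Gα13. Firefly signal was normalized to co-transfected Renilla luciferase expressed from a constitutive promoter.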

C=C1C(=O)N[C@@H](C)C(=O)N(C)[C@@H](C)C(=O)N[C@@H]([C@H](OC(=O)[C@@H](NC(=O)CC)[C@H](O)C(C)C)C(C)C)C(=O)N(C)[C@@H]([C@@H](C)OC)C(=O)O[C@H](C(C)C)[C@H](NC(C)=O)C(=O)O[C@H](Cc2ccccc2)C(=O)N1C [FR, FR900359] (Ac-[X1][dPhLac][NMeDha]A[NMeA][X1](Leu(3R-OH,Nα-propionyl))[NMeT](Me); ester 1-C)
Increase in proportion of DCT-positive cells (Mel202 cells [1]): 1.6 fold
Increase in proportion of PMEL-positive cells (Mel202 cells [1]): 3.9 fold
Increase in proportion of TYR-positive cells (Mel202 cells [1]): 1.8 fold
Effect on proliferation (OCM-1A cells [2]): no effect
Melanocytic pigmentation (Mel202 cells [3]): increased
Decrease in expression of BBC3/PUMA (92.1 cells [4]): 3.5 fold
Decrease in expression of PMAIP1/NOXA (92.1 cells [4]): 2.5 fold
Decrease in expression of p21CIP1 (CDKN1A) (92.1 cells [4]): 3.0 fold
Fold less potent toward Gαi/q(R54K) than Gαi/q (nucleotide exchange) (Gαi/q(R54K) [5]): > 10 fold
Apoptosis (increased fraction of sub-G1/G0 cells) (Mel202 cells [6]): induced
Cell cycle inhibition (decreased fraction of S- or G2/M-phase cells) (Mel202 cells [6]): induced
Effect on interaction between constitutively active Gα13(Q226L) and Gβ1γ2 (Gα13(Q226L) / Gβ1γ2): lack of effect
Melanocytic pigmentation (92.1 cells [7]): increased
Increase of association between Gβγ and affinity-tagged wild type Gαq (co-purification) (wild type Gαq / Gβγ): 19 fold
Reduction of IP1 abundance (92.1 cells [8]): > 50 fold
Effect on interaction between wild type Gα13 and Gβ1γ2 (wild type Gα13 / Gβ1γ2): lack of effect
Increase in proportion of DCT-positive cells (92.1 cells [9]): 3.5 fold
Increase in proportion of PMEL-positive cells (92.1 cells [9]): 6.8 fold
Effect on interaction between constitutively active Gα13 and RGS domain of LARG (Gα13(Q226L) / LARG-RGS): lack of effect
Expression of PRC2-regulated genes (OCM-1A cells [10]): unaffected
Apoptosis (increased fraction of sub-G1/G0 cells) (92.1 cells [11]): induced
Cell cycle inhibition (decreased fraction of S- or G2/M-phase cells) (92.1 cells [11]): induced
Effect on cell cycle and apoptosis (OCM-1A cells [12]): no effect
Morphological changes (OCM-1A cells [13]): no effect
Fold less potent toward Gαi/q(R54K) than Gαi/q (cAMP signaling in cells) (Gαi/q(R54K) [14]): ~ 30 fold
IC50 (Gαi/q(R54K) [14]; read-out: IC50, attenuation of Gαi/q(R54K)-mediated inhibition of forskolin-induced cAMP accumulation, cannabinoid type 1 receptors, WIN 55,212-2): ~800 nM
EC50 (Mel202 cells [15]): 6 nM
IC50 (Gαi/q): 25 nM
Increase of association between Gβγ and affinity-tagged constitutively active Gαq (co-purification) (Gαq(Q209L) / Gβγ): 9 fold
IC50 (Gαq(Q209L)): 1 nM
EC50 (92.1 cells [16]): 2 nM
Reduction of IP1 abundance (OCM-1A cells [17]): ~ 2 fold
Reduction of IP1 abundance (Mel202 cells [18]): > 50 fold
Correction of GTP hydrolysis defect of Gαi/q(Q204L) (Gαi/q(Q204L)): not corrected
Effect on transcriptional reporter driven by constitutively active Gα13 (Gα13(Q226L)): no effect

Reference: PMC6279241 (Science signaling, 2018)
